The text below walks through data of ChEMBL document CHEMBL1132950, “Synthesis, structure, and antitumor activity of a novel tetranuclear titanium complex” (J Med Chem, 2000).

Experiment [1] has as its system Mus musculus. As to the kind of experiment: In vivo activity expressed as life span value of average treated / untreated AJ mice for 9.6/6 days (SEM value = 1.55). The format is functional, organism-based. The settings on record: in the assay text read “9.3/6 days” for “9.6/6 days”. A digest of the protocol: (§1)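 Female AJ mice (20–25 g, 5–8 weeks) received 10^6 TA-3 ascites cells ip. From day 3 they got 0.1 mL ip of liposomal complex (1.5×10^-2 M in Ti complex, 0.9% NaCl), each dose equal to 6.2 mg/kg, daily for 1–5 consecutive days. Groups had 5–7 animals. Survival days are given as treated/untreated.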

For experiment [2], the system named is Vero. As to the kind of experiment: In vitro percentage of live Vero cells after treatment at 100 uM. The format is functional, cell-based. The conditions noted are these: Chlorocebus sabaeus. In short, it runs like this:
(§2)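 Ti complex encapsulated in DPPC liposomes and diluted in 0.9% NaCl. It was added to monolayer cells grown in L-15 with 5% fetal calf serum, penicillin G and gentamicin at 37 °C and 100% humidity, then incubated 72 h at 37 °C. Cells were trypsinized and stained with 0.4% trypan blue, and live cells were counted in a Neubauer chamber. Viability is treated/control viable cells ×100. Five runs.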

Experiment [3] concerns Vero. As to the kind of experiment: In vitro percentage of live Vero cells after treatment at 500 uM. The class given is functional, cell-based. The settings on record: Chlorocebus sabaeus. In short, it runs like this: as §2
In experiment [4] the test system is HEp-2. As to the kind of experiment: In vitro percentage of live HEP-2 cells after treatment at 80 uM. The class given is functional, cell-based. The settings on record: Homo sapiens. A digest of the protocol:
as §2

In experiment [5] the test system is HEp-2. As to the kind of experiment: In vitro percentage of live HEP-2 cells after treatment at 500 uM. The settings on record: Homo sapiens. The class given is functional, cell-based. In short, it runs like this: as §2
The test system of experiment [6] is Vero. The experiment in a line: In vitro percentage of live Vero cells after treatment at 8 uM. The format is functional, cell-based. The conditions noted are these: Chlorocebus sabaeus. A digest of the protocol:
as §2

Experiment [7] relates to Mus musculus. As to the kind of experiment: In vivo activity expressed as life span value of average treated / untreated AJ mice for 11.3/6 days (SEM value = 1.88). The class given is functional, organism-based. A digest of the protocol:
as §1

The test system of experiment [8] is Mus musculus. The experiment in a line: In vivo activity expressed as life span value of average treated / untreated CF-1 mice for 20/13 days (SEM value = 1.54). The class given is functional, organism-based. In short, it runs like this:
(§3)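 Female CF-1 mice (30–35 g, 5–8 weeks) received 10^6 TA-3 ascites cells ip. Three days later, daily ip injections of 0.1 mL DPPC-liposomal complex (1.5×10^-2 M in Ti complex, in 0.9% NaCl) began, each dose equal to 4.1 mg/kg, given for 1–5 consecutive days. Groups had 5–7 mice. Mean survival days are given as treated/untreated.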

The test system of experiment [9] is Vero. As to the kind of experiment: In vitro percentage of live Vero cells after treatment at 80 uM. The settings on record: Chlorocebus sabaeus. The format is functional, cell-based. A digest of the protocol: as §2
For experiment [10], the system named is Mus musculus. As to the kind of experiment: In vivo activity expressed as life span value of average treated / untreated AJ mice for 11.6/6 days (SEM value = 1.93). The class given is functional, organism-based. In short, it runs like this:
as §1

The subject of experiment [11] is Mus musculus. The experiment in a line: In vivo activity expressed as life span value of average treated / untreated CF-1 mice for 26/13 days (SEM value = 2). The class given is functional, organism-based. A digest of the protocol: as §3
Experiment [12] concerns Mus musculus. The experiment in a line: In vivo activity expressed as life span value of average treated / untreated CF-1 mice for 25.2/13 days (SEM value = 1.94). The format is functional, organism-based. A digest of the protocol:
as §3

The subject of experiment [13] is HEp-2. The experiment in a line: In vitro percentage of live HEP-2 cells after treatment at 100 uM. The format is functional, cell-based. The conditions noted are these: Homo sapiens. In short, it runs like this:
as §2

Experiment [14] relates to Mus musculus. The experiment in a line: In vivo activity expressed as life span value of average treated / untreated AJ mice for 17.6/6 days (SEM value = 2.93). The class given is functional, organism-based. In short, it runs like this:
as §1

Experiment [15] has as its system Mus musculus. As to the kind of experiment: In vivo activity expressed as life span value of average treated / untreated AJ mice for 15/6 days (SEM value = 2.54). The format is functional, organism-based. In short, it runs like this: as §1
Experiment [16] has as its system Mus musculus. The experiment in a line: In vivo activity expressed as life span value of average treated / untreated CF-1 mice for 25/13 days (SEM value = 1.92). The class given is functional, organism-based. In short, it runs like this: as §3
In experiment [17] the test system is HEp-2. As to the kind of experiment: In vitro percentage of live HEP-2 cells after treatment at 8 uM. The format is functional, cell-based. The conditions noted are these: Homo sapiens. A digest of the protocol:
as §2

“cyclo-Tetrakis[bis(1-phenyl-3-methyl-4-benzoylpyrazol-5-onato)-mu-oxotitanium(IV)]”: the T/C in the experiment on Mus musculus [1] amounted to 155%; in the experiment on Mus musculus [7], 188%; with Mus musculus [8], 154%; in the experiment on Mus musculus [10] it was 193%; in the experiment with Mus musculus [11] it was 200%; in the experiment on Mus musculus [12], 194%. Further, the T/C in the experiment on Mus musculus [14] was found to be 293%; in the experiment on Mus musculus [15], 254%; with Mus musculus [16] it was 192%. Further, the viability is 97.1% in the experiment with Vero [2]; 95.2% in the experiment on Vero [3]; 77.4% in the experiment with HEp-2 [4]; 30% in the experiment with HEp-2 [5]; 100% with Vero [6]; 98.4% in the experiment with Vero [9]. In addition, the results for the viability in the experiment with HEp-2 [13] and in the experiment on HEp-2 [17] were 40.3% and 77.4%, respectively.

The T/C is the ratio of treated to control. The term viability denotes the share of living cells, or the viability signal relative to a control. Higher therefore signals better survival.
